Measurements gathered from unrelated publications.
Lines come from different studies, so protocols differ.
Target: Serine/threonine-protein kinase PLK1 (PLK1, Homo sapiens, UniProt P53350)

COc1cc(Nc2cnc(C#N)c(O[C@H](C)CN(C)C)n2)ncc1-c1cnn(C)c1  remaining activity (enzyme activity, inhibitor, radiometric; 10 µM): 104%
CNCc1ccccc1-c1csc([C@H](C)Nc2nc(C)nc3cc(OC)c(OC)cc23)c1  remaining binding (cell-free assay, competition with immobilised ligand; 1 µM): 85%
CCN(CC)c1ccc(C2=NNC(=O)CC2C)cc1[N+](=O)[O-] (stereo not drawn)  remaining activity (enzyme activity, inhibitor; 10 µM): 103%
COc1cc(Cl)c(C(=O)N[C@@H](CN[C@H]2CC[C@@H](N)CC2)Cc2ccc(C#N)cc2)cc1-c1ccc(CN[C@H](C)c2ccc(C)cc2)o1  remaining activity (enzyme activity, inhibitor; 1 µM): 94%
Cc1cnc(NC2CCOCC2)nc1-n1cnc(C(=O)NC(CN)c2cc(F)cc(Cl)c2)c1 (stereo not drawn)  remaining activity (enzyme activity, inhibitor, radiometric; 1 µM): 103%
Cc1[nH]c(/C=C2\C(=O)Nc3ccc(F)cc32)c(C)c1C(=O)N[C@H]1CCN(C(=O)N(C)C)C1  remaining activity (enzyme activity, inhibitor; 0.1 µM): 126%
Cc1ccc(C(=O)NCc2ccsc2)cc1C#Cc1cn(C(C)C)c2ncnc(N)c12  activity vs control (enzyme activity, inhibitor; 1 µM): 105%
Cn1cc(Cl)c2c(Oc3c(F)cc(Nc4cc(Cl)nc(N)n4)cc3F)ccnc21  remaining binding (cell-free assay, competition with immobilised ligand; 0.1 µM): 83%
CCN(CC)CCNC(=O)c1c(C)[nH]c(/C=C2\C(=O)Nc3ccc(F)cc32)c1C  remaining signal (cell-free assay; 0.5 µM): 96.4%
CS(=O)(=O)Nc1cccc(-c2csc(NC(=O)CSc3nc4nccnc4c(=O)n3CCc3ccccc3)n2)c1  inhibition (enzyme activity, inhibitor; 10 µM): 11%
O=c1cc(N2CCOCC2)oc2c(-c3ccccc3)cccc12  remaining signal (cell-free assay; 0.5 µM): 67.1%
Cc1ccc(NC(=O)c2ccc(C)c(C(F)(F)F)c2)cc1C#Cc1nn(C2CCC(O)CC2)c2ncnc(N)c12 (stereo not drawn)  remaining signal (cell-free assay; 10 µM): 92%
CN(C)C1CCN(CC#Cc2nn(C3CCCC3)c3nc(NCc4ccccc4)ncc23)C1 (stereo not drawn)  inhibition (enzyme activity, inhibitor, FRET; 0.1 µM): -1%
CCN1CCN(Cc2ccc(NC(=O)c3ccc(C)c(Oc4ccnc5[nH]ccc45)c3)cc2C(F)(F)F)CC1  inhibition (target engagement in cells, inhibitor, chemoproteomics; Huh-7; 10 µM): -35%
O=C(NC[C@@H]1[C@H]2CN(C(=O)OCc3cc(C(F)(F)F)cc(C(F)(F)F)c3)C[C@@H]12)c1ccc2[nH]nnc2c1  remaining binding (cell-free assay, competition with immobilised ligand; 1 µM): 100%
Oc1cccc(-c2nc(N3CCOCC3)c3oc4ncccc4c3n2)c1  remaining activity (enzyme activity, inhibitor; 10 µM): 93%
O=C(Nc1ccc(Oc2ccc(F)cc2)cc1)N1CCc2ncccc2[C@H]1c1ccc(F)cc1  remaining binding (cell-free assay, competition with immobilised ligand; 1 µM): 78%
O=C1NC(=O)c2cc(Nc3ccc(F)cc3)c(Nc3ccc(F)cc3)cc21  remaining signal (cell-free assay; 0.5 µM): 99.9%
CC(C)(O)[C@H]1CC[C@H](Nc2ccc3ncc(-c4cccc(C(F)(F)F)c4)n3n2)CC1  remaining activity (enzyme activity, inhibitor; 1 µM): 94.4%
Cn1nc(C(=O)NCc2ccc(C(=O)O)cc2)cc1-c1ccc2[nH]ccc2c1  remaining binding (cell-free assay, competition with immobilised ligand; 0.1 µM): 95%
CC/C(=N\NC(=O)NCc1cccc(O)c1)c1ccc(O)c(C)c1O  inhibition (enzyme activity, inhibitor; 0.1 µM): -2.6%
COc1cc(/C=C/C(=O)CC(=O)/C=C/c2ccc(O)c(OC)c2)ccc1O  activity vs control (enzyme activity, inhibitor; 1 µM): 75%
O=C(O)[C@@H]1[C@@H](Cn2nnc3ccccc3c2=O)CC[C@H]1C(=O)c1ccc(OCCC2CCOCC2)cc1  remaining binding (cell-free assay, competition with immobilised ligand; 1 µM): 80%
Nc1nc(Nc2ccccc2)sc1C(=O)c1c(F)cccc1F  remaining activity (enzyme activity, inhibitor; 10 µM): 86%
CS(=O)(=O)CCNCc1ccc(-c2ccc3ncnc(Nc4ccc(OCc5cccc(F)c5)c(Cl)c4)c3c2)o1  remaining signal (cell-free assay; 0.5 µM): 99%
FC(F)(F)Oc1cccc(-c2cnc3ccc(-c4ccncc4)nn23)c1  activity vs control (enzyme activity, inhibitor, radiometric; 5 µM): 98%
Nc1ncnc2occ(-c3ccc(NC(=O)Nc4cc(C(F)(F)F)ccc4F)cc3)c12  remaining signal (cell-free assay, inhibitor; 20 µM): 100%
Cc1nc(C2CCN(C(=O)c3ccc(OC(F)(F)F)cc3N)CC2)c2ncc(N3CCN(C)CC3)cc2n1  remaining binding (cell-free assay, competition with immobilised ligand; 1 µM): 79%
Cc1ccc(C(=O)Nc2ccc(CN3CCN(C)CC3)c(C(F)(F)F)c2)cc1C#Cc1cnc2cccnn12  remaining activity (enzyme activity, inhibitor; 23.5 nM): 96%
COc1cc2ncnc(Nc3ccc(Oc4ccccc4)c(C)c3C)c2cc1OC  inhibition (enzyme activity, inhibitor; 1 µM): -1%
Cc1sc(C(=O)NC2COC2)cc1-n1cc(NC(=O)Nc2c(F)cccc2Cl)cn1  remaining activity (enzyme activity, inhibitor; 10 µM): 102%
Cc1cc(-n2nc(Cc3cc(F)cc(C(F)(F)F)c3)nc2C)ccc1C(N)=O  remaining binding (cell-free assay, competition with immobilised ligand; 1 µM): 100%
CN1CC(Oc2cnc(C#N)cc2-c2ccn3nc(NC(=O)C4CC4)cc3c2)C1  inhibition (enzyme activity, inhibitor; 1 µM): 6%
